{"data": "Experimental data from different studies", "target": "MAP kinase-activated protein kinase 5 (MAPKAPK5, Homo sapiens, UniProt Q8IW41)"}
{"Compound": "O=C(Nc1cnn(-c2csc(C(=O)NC3COC3)c2)c1)Nc1c(F)cccc1Cl", "effect on": "enzyme activity", "mode": "inhibitor", "concentration": "5 µM", "endpoint": "remaining activity", "result": "99.7%"}
{"Compound": "CCN(CC)CCNC(=O)c1c(C)[nH]c(/C=C2\\C(=O)Nc3ccc(F)cc32)c1C", "effect on": "cell-free assay", "concentration": "0.5 µM", "endpoint": "remaining signal", "result": "82.7%"}
{"Compound": "CC1=C(C#N)C(c2ccc3c(c2)c(NC(=O)c2ccccc2C)nn3C)C(C#N)=C(C)N1", "effect on": "cell-free assay", "method": "competition with immobilised ligand", "concentration": "1 µM", "endpoint": "remaining binding", "result": "100%"}
{"Compound": "COc1ccc(COc2ccc(Cc3cnc(N)nc3N)cc2OC)cc1", "effect on": "cell-free assay", "concentration": "0.5 µM", "endpoint": "remaining signal", "result": "87.5%"}
{"Compound": "Cc1ccc(Nc2nccc(N(C)c3ccc4c(C)n(C)nc4c3)n2)cc1S(N)(=O)=O", "effect on": "enzyme activity", "mode": "inhibitor", "concentration": "0.3 µM", "endpoint": "inhibition", "result": "-3%"}
{"Compound": "CO[C@@H](C)c1c(Nc2ccc([C@H](N(C)C(=O)C3CCS(=O)(=O)CC3)C(F)(F)F)cc2)cnc2cc(Cl)nn12", "effect on": "cell-free assay", "method": "competition with immobilised ligand", "concentration": "1 µM", "endpoint": "remaining binding", "result": "100%"}
{"Compound": "FC(F)(F)Oc1cccc(-c2cnc3ccc(-c4ccncc4)nn23)c1", "effect on": "enzyme activity", "mode": "inhibitor", "method": "radiometric", "concentration": "1 µM", "endpoint": "activity vs control", "result": "85%"}
{"Compound": "CNCc1ccc(-c2cc(-c3nc(-c4ccc(S(=O)(=O)C(C)C)cc4)cnc3N)on2)cc1", "effect on": "enzyme activity", "mode": "inhibitor", "concentration": "0.4 µM", "endpoint": "inhibition", "result": "0%"}
{"Compound": "Cc1cc(NC(=O)c2cccc3cc(-c4cccc5[nH]nc(N)c45)ccc23)ccc1F", "effect on": "enzyme activity", "mode": "inhibitor", "concentration": "0.1 µM", "endpoint": "activity vs control", "result": "103%"}
{"Compound": "O=C1NC(=O)c2cc(Nc3ccc(F)cc3)c(Nc3ccc(F)cc3)cc21", "effect on": "cell-free assay", "concentration": "0.5 µM", "endpoint": "remaining signal", "result": "93.4%"}
{"Compound": "Cc1nc(Cc2cccc(C(F)(F)F)c2)sc1-c1ccc(C(N)=O)nc1", "effect on": "cell-free assay", "method": "competition with immobilised ligand", "concentration": "1 µM", "endpoint": "remaining binding", "result": "100%"}
{"Compound": "CN(c1ncccc1CNc1nc(Nc2ccc3c(c2)CC(=O)N3)ncc1C(F)(F)F)S(C)(=O)=O", "effect on": "enzyme activity", "mode": "inhibitor", "concentration": "1 µM", "endpoint": "inhibition", "result": "0%"}
{"Compound": "CNC(=O)c1cc(Oc2ccc(NC(=O)Nc3ccc(Cl)c(C(F)(F)F)c3)cc2)ccn1", "effect on": "enzyme activity", "mode": "inhibitor", "concentration": "10 µM", "endpoint": "inhibition", "result": "66%"}
{"Compound": "Nc1nc(NC2CCCCC2)sc1C(=O)c1ccccc1", "effect on": "enzyme activity", "mode": "inhibitor", "concentration": "10 µM", "endpoint": "remaining activity", "result": "96%"}
{"Compound": "O=c1nc(-c2ccccn2)sc2ccccc12", "effect on": "binding", "method": "competition with immobilised ligand", "concentration": "1 µM", "endpoint": "remaining binding", "result": "92%"}
{"Compound": "COc1cc(Cl)c(C(=O)N[C@@H](CN[C@H]2CC[C@@H](N)CC2)Cc2ccc(C#N)cc2)cc1-c1ccc(CN[C@H](C)c2ccc(C)cc2)o1", "effect on": "enzyme activity", "mode": "inhibitor", "concentration": "1 µM", "endpoint": "remaining activity", "result": "89%"}
{"Compound": "COCCOc1nc(-c2ccc(Cl)nc2)nc2c1CN(C(=O)c1ncn3ccccc13)CC2", "effect on": "cell-free assay", "method": "competition with immobilised ligand", "concentration": "0.1 µM", "endpoint": "remaining binding", "result": "100%"}
{"Compound": "Nc1ncnc2occ(-c3ccc(NC(=O)Nc4cc(C(F)(F)F)ccc4F)cc3)c12", "effect on": "cell-free assay", "mode": "inhibitor", "concentration": "20 µM", "endpoint": "remaining signal", "result": "58%"}
{"Compound": "CCCS(=O)(=O)Nc1ccc(F)c(C(=O)c2c[nH]c3ncc(-c4ccc(Cl)cc4)cc23)c1F", "effect on": "enzyme activity", "mode": "inhibitor", "concentration": "1 µM", "endpoint": "inhibition", "result": "< 10%"}
{"Compound": "COc1cc2ncnc(Nc3ccc(Oc4ccccc4)cc3C)c2cc1OC", "effect on": "enzyme activity", "mode": "inhibitor", "concentration": "1 µM", "endpoint": "inhibition", "result": "3%"}
{"Compound": "Cc1ccc(C(=O)Nc2ccc(CN3CCN(C)CC3)c(C(F)(F)F)c2)cc1C#Cc1cnc2cccnn12", "effect on": "enzyme activity", "mode": "inhibitor", "concentration": "23.5 nM", "endpoint": "remaining activity", "result": "84%"}
{"Compound": "Cn1c(=O)n(-c2ccc(C(C)(C)C#N)cc2)c2c3cc(-c4cnc5ccccc5c4)ccc3ncc21", "effect on": "enzyme activity", "mode": "inhibitor", "concentration": "10 µM", "endpoint": "remaining activity", "result": "93%"}
{"Compound": "CNC(=O)Nc1ccc2c(c1)CC[C@@]21OC(=O)N(CC(=O)N(Cc2ccc(F)cc2)[C@@H](C)C(F)(F)F)C1=O", "effect on": "cell-free assay", "method": "competition with immobilised ligand", "concentration": "1 µM", "endpoint": "remaining binding", "result": "82%"}
{"Compound": "O=C(Nc1cnn(-c2csc(C(=O)NC3COC3)c2)c1)Nc1ccccc1Cl", "effect on": "enzyme activity", "mode": "inhibitor", "concentration": "5 µM", "endpoint": "remaining activity", "result": "92.8%"}
{"Compound": "CC(C)(C)c1nc(-c2cccc(NS(=O)(=O)c3c(F)cccc3F)c2F)c(-c2ccnc(N)n2)s1", "effect on": "enzyme activity", "mode": "inhibitor", "method": "radiometric", "concentration": "1 µM", "endpoint": "remaining activity", "result": "37%"}
{"Compound": "CCCOc1ccc(OC)c(F)c1C(=O)c1ccc(C(=O)N[C@@H]2CNC[C@H]2NC(=O)c2ccc3[nH]ncc3c2)cc1", "effect on": "enzyme activity", "mode": "inhibitor", "concentration": "10 µM", "endpoint": "remaining activity", "result": "91%"}
{"Compound": "Cc1ccc(C(=O)NCc2ccsc2)cc1C#Cc1cn(C(C)C)c2ncnc(N)c12", "effect on": "enzyme activity", "mode": "inhibitor", "concentration": "1 µM", "endpoint": "activity vs control", "result": "92%"}
{"Compound": "Cn1cnc(Br)c1C1=CN(c2ncnc3[nH]cnc23)CCS1", "effect on": "enzyme activity", "mode": "inhibitor", "method": "radiometric", "concentration": "2 µM", "endpoint": "inhibition", "result": "15.2%"}
{"Compound": "CCN(CC)c1ccc(C2=NNC(=O)CC2C)cc1[N+](=O)[O-] (stereo not drawn)", "effect on": "enzyme activity", "mode": "inhibitor", "concentration": "10 µM", "endpoint": "remaining activity", "result": "104%"}
{"Compound": "COc1ccc2cc(OCC3(C(=O)O)CN(C(=O)c4ccc(F)cc4)C3)ccc2c1", "effect on": "cell-free assay", "method": "competition with immobilised ligand", "concentration": "1 µM", "endpoint": "remaining binding", "result": "76%"}
{"Compound": "CN1CC(Oc2cnc(C#N)cc2-c2ccn3nc(NC(=O)C4CC4)cc3c2)C1", "effect on": "enzyme activity", "mode": "inhibitor", "concentration": "1 µM", "endpoint": "inhibition", "result": "-14%"}
{"Compound": "Cc1nc(C2CCN(C(=O)c3ccc(OC(F)(F)F)cc3N)CC2)c2ncc(N3CCN(C)CC3)cc2n1", "effect on": "cell-free assay", "method": "competition with immobilised ligand", "concentration": "1 µM", "endpoint": "remaining binding", "result": "94%"}
{"Compound": "COc1cc(Nc2cnc(C#N)c(O[C@H](C)CN(C)C)n2)ncc1-c1cnn(C)c1", "effect on": "enzyme activity", "mode": "inhibitor", "method": "radiometric", "concentration": "1 µM", "endpoint": "remaining activity", "result": "78%"}
